pIC50, pKi: −log10 of the molar value.

For experiment [1], the target named is Glutamate NMDA receptor. Briefly: Inhibition of [3H]-MK-801 binding to NMDA receptor from rat cerebral cortical synaptic membrane.
For experiment [2], the target named is Sodium-dependent serotonin transporter (Rattus norvegicus, UniProt P31652). Briefly: Inhibition of [3H]-paroxetine binding on serotonin transporter of rat cerebral cortical synaptic membrane. The method, boiled down:
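Rat cerebral cortical synaptic membranes incubated with test agent at various concentrations, [³H]paroxetine 2 nM, in 50 mM Tris-HCl pH 7.4 with 120 mM NaCl and 5 mM KCl, 20 °C for 45 min. Stopped by rapid filtration on polyethylenimine-presoaked glass-fiber filters, washed with cold Tris-HCl. Bound radioactivity counted. Result given as Ki.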

Experiment [3] is filed under the species Rattus norvegicus. In words: Ratio of 5 HT inhibition to NMDA receptor binding.
The target of experiment [4] is Glutamate receptor ionotropic, NMDA 2C (Rattus norvegicus) (UniProt Q00961). In words: (§1) Percentage inhibition of N-methyl-D-aspartic acid (NMDA) receptor produced by oocytes. Format: functional, cell-based. The following applies: Xenopus laevis; Oocyte; concentration not given here. The essentials: (§2)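 Xenopus oocytes injected with whole-brain mRNA from 10-day-old Wistar rats (guanidine/CsCl extraction), then two-electrode voltage-clamped with 3 M KCl-filled electrodes. Currents evoked by 30 µM NMDA plus 10 µM Gly with test agent present at different concentrations. Block of the NMDA response recorded as percent inhibition or IC50.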
Chain of Glutamate receptor ionotropic, NMDA 2C (Rattus norvegicus) (Q00961 20-1237 limits assumed): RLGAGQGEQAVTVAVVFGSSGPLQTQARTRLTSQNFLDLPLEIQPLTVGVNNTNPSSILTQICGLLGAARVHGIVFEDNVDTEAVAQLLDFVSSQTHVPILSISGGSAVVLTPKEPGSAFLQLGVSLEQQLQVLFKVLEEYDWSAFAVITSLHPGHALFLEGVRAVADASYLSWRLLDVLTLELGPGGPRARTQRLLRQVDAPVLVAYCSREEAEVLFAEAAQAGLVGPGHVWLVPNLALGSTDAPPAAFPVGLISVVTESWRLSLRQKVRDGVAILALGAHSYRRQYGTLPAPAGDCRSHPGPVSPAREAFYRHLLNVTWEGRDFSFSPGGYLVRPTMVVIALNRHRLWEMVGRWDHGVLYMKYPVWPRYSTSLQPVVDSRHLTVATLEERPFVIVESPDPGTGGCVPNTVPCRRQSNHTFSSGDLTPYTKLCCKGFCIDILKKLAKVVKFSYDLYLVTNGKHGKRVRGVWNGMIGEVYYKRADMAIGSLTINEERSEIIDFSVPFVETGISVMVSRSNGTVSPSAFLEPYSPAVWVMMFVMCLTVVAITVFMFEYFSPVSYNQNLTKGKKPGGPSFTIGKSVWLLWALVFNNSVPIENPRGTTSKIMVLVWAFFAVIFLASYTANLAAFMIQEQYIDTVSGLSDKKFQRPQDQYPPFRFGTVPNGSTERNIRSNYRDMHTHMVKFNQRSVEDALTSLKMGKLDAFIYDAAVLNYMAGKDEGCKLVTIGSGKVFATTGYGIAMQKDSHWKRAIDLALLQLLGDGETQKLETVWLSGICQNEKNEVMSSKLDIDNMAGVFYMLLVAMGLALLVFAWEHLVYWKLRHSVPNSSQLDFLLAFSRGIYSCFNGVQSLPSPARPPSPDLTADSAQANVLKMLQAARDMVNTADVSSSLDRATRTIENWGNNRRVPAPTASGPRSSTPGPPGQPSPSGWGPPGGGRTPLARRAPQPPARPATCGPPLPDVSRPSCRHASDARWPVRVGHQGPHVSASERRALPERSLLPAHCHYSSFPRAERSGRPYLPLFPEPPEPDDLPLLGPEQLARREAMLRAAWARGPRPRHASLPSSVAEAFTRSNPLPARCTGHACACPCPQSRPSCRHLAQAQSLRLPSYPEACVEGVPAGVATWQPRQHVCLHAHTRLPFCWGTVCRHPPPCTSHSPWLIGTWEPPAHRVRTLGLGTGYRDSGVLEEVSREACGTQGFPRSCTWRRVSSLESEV

For experiment [5] the target is unchanged. The description is as §1. Format: cell-based. The following applies: Xenopus laevis; Oocyte; concentration not given here. The method, boiled down: as §2
In experiment [6] the target is Glutamate receptor ionotropic, NMDA 2C (Rattus norvegicus, UniProt Q00961). Briefly: Concentration required to inhibit of N-methyl-D-aspartic acid (NMDA) receptor produced by oocytes. Format: functional, cell-based, Oocyte. The essentials:
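Xenopus oocytes were injected with whole-brain mRNA from 10-day-old Wistar rats, extracted by the guanidine/CsCl method. They were two-electrode voltage-clamped with electrodes filled with 3 M KCl. Currents were evoked by 30 µM NMDA plus 10 µM Gly in the presence of test compound at different concentrations. The read-out was block of the NMDA response, given as IC50 or percent inhibition.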

Chain of Sodium-dependent serotonin transporter (P31652 whole entry): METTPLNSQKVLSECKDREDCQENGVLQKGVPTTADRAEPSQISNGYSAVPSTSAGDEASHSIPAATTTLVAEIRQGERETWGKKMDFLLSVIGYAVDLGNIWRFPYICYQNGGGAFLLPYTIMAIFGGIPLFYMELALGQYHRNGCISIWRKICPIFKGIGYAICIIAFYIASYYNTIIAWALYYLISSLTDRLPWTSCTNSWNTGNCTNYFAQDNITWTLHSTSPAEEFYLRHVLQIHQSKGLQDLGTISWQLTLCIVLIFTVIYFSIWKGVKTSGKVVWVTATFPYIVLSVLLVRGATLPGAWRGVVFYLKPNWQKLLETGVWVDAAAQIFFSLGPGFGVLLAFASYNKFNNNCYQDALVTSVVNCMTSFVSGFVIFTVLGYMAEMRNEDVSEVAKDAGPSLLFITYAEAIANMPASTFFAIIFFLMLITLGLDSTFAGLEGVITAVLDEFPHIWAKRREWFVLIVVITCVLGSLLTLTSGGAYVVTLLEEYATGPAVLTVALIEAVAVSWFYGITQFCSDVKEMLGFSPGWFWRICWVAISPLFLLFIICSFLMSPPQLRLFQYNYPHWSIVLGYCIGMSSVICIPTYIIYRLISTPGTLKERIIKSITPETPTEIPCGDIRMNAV
Chain of Glutamate receptor ionotropic, NMDA 2C (Q00961 whole entry): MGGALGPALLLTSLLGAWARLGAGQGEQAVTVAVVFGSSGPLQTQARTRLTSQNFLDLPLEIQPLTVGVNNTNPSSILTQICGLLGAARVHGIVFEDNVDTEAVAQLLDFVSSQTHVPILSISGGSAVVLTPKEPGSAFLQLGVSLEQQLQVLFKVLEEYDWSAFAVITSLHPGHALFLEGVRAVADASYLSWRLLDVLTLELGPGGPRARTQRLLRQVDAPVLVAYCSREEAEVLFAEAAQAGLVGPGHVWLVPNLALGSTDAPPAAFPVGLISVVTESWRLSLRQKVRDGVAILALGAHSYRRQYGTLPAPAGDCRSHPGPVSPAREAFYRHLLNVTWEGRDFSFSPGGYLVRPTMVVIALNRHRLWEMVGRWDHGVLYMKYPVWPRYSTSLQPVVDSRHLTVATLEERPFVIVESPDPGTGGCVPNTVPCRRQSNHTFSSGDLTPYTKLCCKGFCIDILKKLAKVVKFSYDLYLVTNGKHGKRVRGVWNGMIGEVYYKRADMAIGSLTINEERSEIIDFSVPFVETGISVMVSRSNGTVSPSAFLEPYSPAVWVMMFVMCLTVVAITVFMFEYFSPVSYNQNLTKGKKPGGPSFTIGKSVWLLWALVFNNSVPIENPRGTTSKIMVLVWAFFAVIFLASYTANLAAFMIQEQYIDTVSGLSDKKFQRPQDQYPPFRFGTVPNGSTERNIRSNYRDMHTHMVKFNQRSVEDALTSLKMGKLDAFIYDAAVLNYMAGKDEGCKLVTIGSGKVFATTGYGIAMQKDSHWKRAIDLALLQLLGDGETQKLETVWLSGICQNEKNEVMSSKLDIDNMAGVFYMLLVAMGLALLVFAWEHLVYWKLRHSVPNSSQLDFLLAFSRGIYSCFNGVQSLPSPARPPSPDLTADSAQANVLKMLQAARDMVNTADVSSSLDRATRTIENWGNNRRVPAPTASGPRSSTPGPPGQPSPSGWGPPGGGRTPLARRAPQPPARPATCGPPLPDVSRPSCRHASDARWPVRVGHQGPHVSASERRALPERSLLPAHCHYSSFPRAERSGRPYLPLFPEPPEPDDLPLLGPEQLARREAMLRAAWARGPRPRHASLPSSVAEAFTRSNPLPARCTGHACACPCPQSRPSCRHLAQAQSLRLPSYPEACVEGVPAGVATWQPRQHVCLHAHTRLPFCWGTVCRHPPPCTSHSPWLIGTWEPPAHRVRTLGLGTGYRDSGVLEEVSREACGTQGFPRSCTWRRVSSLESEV

By pIC50 is commonly meant −log10 of the IC50, conventionally taken in molar units. For `c1ccc(C2(N3CCCCC3)CCCCC2)cc1` [PHENCYCLIDINE], the pIC50 in experiment [1] is 8.01.
The term pKi denotes −log10 of the Ki, conventionally taken in molar units. A lower pKi goes with a high Ki. In experiment [1], `CCCC(N)[C@@H]1C[C@@]1(C(=O)N(CC)CC)c1ccccc1` (some centres not stated) gave a pIC50 of 6.00. Also, in experiment [2], the pKi was 4.43. Also, in experiment [3], the Selectivity index was 37.
Take `CCN(CC)C(=O)[C@@]1(c2ccccc2)C[C@H]1C(N)c1ccccc1` (some centres not stated): in experiment [1], the pIC50 is 4.77. For the same compound, the pKi in experiment [2] is less than 4.00. The Selectivity index in experiment [3] is greater than 5.9.
What is called inhibition is the relative decrease from the control value, in per cent. `CCN(CC)C(=O)[C@@]1(c2ccccc2)C[C@H]1CN` [LEVOMILNACIPRAN]: the pKi in experiment [2] is 8.07. For the same compound, in experiment [4], the inhibition worked out at 53%.
In turn, `C=CC(N)[C@@H]1C[C@@]1(C(=O)N(CC)CC)c1ccccc1` (some centres not stated) showed a pIC50 in experiment [1] of 6.80. The compound further had a pKi in experiment [2] of 7.64. Further, the Selectivity index in experiment [3] worked out at 0.14.
In experiment [2], `CCC(N)[C@H]1C[C@]1(C(=O)N(CC)CC)c1ccccc1` (stereo in doubt; form 2) had a pKi of less than 4.00.
`C[C@]12N[C@H](Cc3ccccc31)c1ccccc12` returned an inhibition in experiment [5] of 98%.
In turn, `CCN(CC)C(=O)[C@@]1(c2ccccc2)C[C@H]1C(N)CC(C)C` (some centres not stated) showed a pIC50 in experiment [1] of 5.38. In addition, in experiment [2], the pKi was less than 4.00. Moreover, the Selectivity index in experiment [3] was greater than 24.
With `CCC(N)[C@@H]1C[C@@]1(C(=O)N(CC)CC)c1ccccc1` (stereo in doubt; 3b), in experiment [2], the pKi was less than 4.00.
Compound `CNC1(c2ccccc2Cl)CCCCC1=O` (configuration not stated) [KETAMINE] gave a pIC50 in experiment [1] of 6.21.
For `CCN(CC)C(=O)[C@@]1(c2ccccc2)C[C@H]1C(C)N` (stereo in doubt; 2a), the negative-log IC50 (pIC50) in experiment [1] was 6.46; in experiment [6], 5.64. Moreover, the pKi in experiment [2] is 7.85.
In turn, `CCN(CC)C(=O)[C@]1(c2ccccc2)C[C@@H]1C(C)N` (stereo in doubt; form 2) showed a pIC50 in experiment [1] of 4.72. In experiment [2], this compound gave a pKi of 6.77.
Consider `CCN(CC)C(=O)[C@]1(c2ccccc2)C[C@@H]1C(C)N` (stereo in doubt; form 1), for which the pKi in experiment [2] is less than 4.00.
`CCC(N)[C@@H]1C[C@@]1(C(=O)N(CC)CC)c1ccccc1` (stereo in doubt; 2b): the pIC50 in experiment [1] was 6.70; in experiment [6], 5.66. Further, the pKi in experiment [2] is 4.62.
In the case of `CCN(CC)C(=O)[C@@]1(c2ccccc2)C[C@H]1C(C)N` (stereo in doubt; 3a), in experiment [1], the pIC50 is 5.19. This compound had a pKi in experiment [2] of 5.62.
As to `CCC(N)[C@H]1C[C@]1(C(=O)N(CC)CC)c1ccccc1` (stereo in doubt; form 1), the pKi in experiment [2] is less than 4.00. Besides, the pIC50 in experiment [6] is 4.41.
